Beta2AR agonist: human beta-2 adrenergic receptor agonism by FAP; 0.43% of 340,000 active; response, % (concentration not given with the values); P07550; AID 504454; Am2.2-beta2AR cells, FAP receptor internalization, flow cytometry;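 active means response above a set limit, near 3 SD of response in nonfluorescent compounds, cut at about 42% in these data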
UPR CHOP act: activators of apoptotic arm of unfolded protein response (CHOP); activation, % at 10 µM; 0.34% of 330,000 active; CHO-CHOP luciferase reporter, UPR activation, luminescence; percent of tunicamycin response over DMSO baseline;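 active means at 10 µM dose, activation of 40% or more, normalized to positive control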;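 further: 100% = tunicamycin at 10 µg/mL and 0% = DMSO alone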
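System: CHO CHOP reporter cells. Amount: 500 cells per well. Buffer or medium: F12 medium, 10% FBS. Compound dosing: one dose, 10 µM in 0.5% DMSO. Incubation: 6 h compound exposure at 37 °C after overnight seeding. Technique: Steady-Glo luciferase luminescence. Benchmarks: tunicamycin and DMSO controls.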
Dynein cargo inh: blocks dynein driven cargo transport along microtubules; 0.47% of 220,000 active; z-score, hits read low; 3617.4 mouse cells, GR-EGFP nuclear translocation imaging; test concentration mostly 20 µM; stimulated with dexamethasone, 1 µM; stronger effect = lower value; AID 1381;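 active means plate z-score of nuclear minus cytoplasmic receptor signal below a set negative limit, without overly bright fluorescence or cell loss, cut at about -3.5 in these data, passing the limit was not always enough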;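 further: z-score of nuclear minus cytoplasmic ring GR-EGFP intensity difference per well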
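Schedule: 48 h induction, then 1 h compound, then 30 min agonist, 37 °C. Buffer or medium: tetracycline-free induction medium containing charcoal-stripped FBS. Reagent: 1.0 µM final dexamethasone stimulus. Evaluation: nuclear versus cytoplasmic GR-EGFP signal, averaged per well. Signal: high-content fluorescence imaging after fixation.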
Mdm2 MdmX PPI: disrupts the human Mdm2-MdmX interaction | O15151+Q00987 | SaOS-2 split-luciferase Mdm2/MdmX complementation, luminescence | inhibition, % at 8 µM | 3% of 330,000 active | AID 485346;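 active means inhibition of at least 50% at 8 µM in the primary screen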
MDM2 E3 inh: blocks human Mdm2 ubiquitin ligase activity | Q00987 | cell-based MDM2 ubiquitination luciferase reporter, 2 h; 0 = plate control, 100 = twice control, blank-subtracted | signal enhancement, % at 5 µM | 0.11% of 210,000 active | AID 1230;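 active means signal enhancement of 30% or more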;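 further: luminescence tracks abundance of the self-degrading MDM2-luciferase fusion protein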
Target sequence (Q00987 whole entry, looked up, the tested form may be a part): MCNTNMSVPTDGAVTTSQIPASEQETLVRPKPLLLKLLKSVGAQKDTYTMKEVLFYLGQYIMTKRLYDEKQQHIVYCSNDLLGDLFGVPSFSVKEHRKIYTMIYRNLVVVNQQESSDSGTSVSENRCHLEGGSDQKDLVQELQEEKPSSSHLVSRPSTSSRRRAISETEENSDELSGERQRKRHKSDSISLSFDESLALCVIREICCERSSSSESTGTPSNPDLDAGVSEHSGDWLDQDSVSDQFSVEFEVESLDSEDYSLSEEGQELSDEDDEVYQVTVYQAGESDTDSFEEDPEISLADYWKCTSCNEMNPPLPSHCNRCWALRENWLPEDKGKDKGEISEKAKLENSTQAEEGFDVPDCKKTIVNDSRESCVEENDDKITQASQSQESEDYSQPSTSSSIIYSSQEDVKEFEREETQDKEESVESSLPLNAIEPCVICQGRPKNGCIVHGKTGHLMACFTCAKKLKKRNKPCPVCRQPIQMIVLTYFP
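Timing – 2 h compound exposure at 37 °C · Assay system – mammalian cells stably expressing self-ubiquitinating, self-degrading MDM2 E3–luciferase fusion · Amount – 2000 cells seeded into each well · Measure – % luminescence enhancement versus blank-corrected plate control mean · Measured by – SteadyLite luminescence, 15 min reagent step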
XBP1 UPR activ: adaptive UPR (XBP1) activation; CHO-XBP1 luciferase reporter, IRE1-XBP1 UPR activation, luminescence; percent of tunicamycin response, DMSO as zero; activation, % at 20 µM; 0.33% of 330,000 active; AID 463104;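 active means versus positive control, 20 µM dose yields 30% or more activation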;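 further: 100% = tunicamycin at 10 µg/mL and 0% = DMSO only wells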
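Test system: CHO-XBP1 luciferase reporter cells | Buffer or medium: Serum-containing F12 medium, 10% FBS | Schedule: 6 h compound exposure at 37 °C, 5% CO2 | Detection: Steady-Glo luciferase glow luminescence, 10 min after reagent addition | Read-out basis: Activation, % of tunicamycin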
Mdm2-MdmX conf: human Mdm2/MdmX binding inhibition, confirmed; shares compounds with Mdm2 MdmX PPI; luminescent assay; inhibition, % at 8 µM; 55% of 10,000 active; in the data active means inhibition above about 40%
Full FLuc ctr: full-length luciferase inhibition in Mdm2/MdmX counter-screen; shares compounds with Mdm2 MdmX PPI; SaOS-2 full-length luciferase counterscreen, luminescence; inhibition, % at 8 µM; 77% of 6,200 active;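 active means mean inhibition at 8 µM reaching about 37%, which flags the compound as non-specific, limit read from the data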;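 further: p53-null SaOS-2 cells with luciferase driven by a doxycycline-inducible promoter; compound on cells about two nights before reading with doxycycline added after day one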
Numbers without * were called inactive; x = no result shown. Sampled rows, rich in hits. Any-hit rate of the full collection: about 3.7%.

SMILES	Beta2AR agonist	UPR CHOP act	Dynein cargo inh	Mdm2 MdmX PPI	MDM2 E3 inh	XBP1 UPR activ	Mdm2-MdmX conf	Full FLuc ctr
Cc1csc(Nc2nc(N)c(C(=O)Nc3cc(Cl)ccc3F)o2)n1	10.9	2.4	x	55.0*	x	-1.5	9.1	x
O=C(NCC(=O)N1CCN(S(=O)(=O)c2ccccc2C(F)(F)F)CC1)c1sc2ccccc2c1Cl	-7.7	2.5	x	56.8*	x	6.1	33.4	x
COc1ccc(Cl)c2sc(N(CCN(C)C)C(=O)CCS(=O)(=O)c3ccc(C)cc3)nc12	14.5	-0.3	x	11.6	x	3.2	x	x
CN1CCc2c(sc(NC(=O)c3ccc(S(=O)(=O)N4CCc5ccccc54)cc3)c2C(N)=O)C1	x	1.3	-0.664	96.3*	-4.3	11.1	82.8*	24.1
COc1ccccc1C(=O)Nc1nc(-c2ccc(S(=O)(=O)N3CCOCC3)cc2)cs1	17.6	-6.0	1.91	77.5*	-23.6	-4.2	83.0*	29.5
CCN1CCN(S(=O)(=O)c2ccc(Cl)c(C(=O)NCCc3ccccc3)c2)CC1	4.7	5.3	x	-28.7	x	-0.5	x	x
Cc1cc(NC(=O)CSc2nc3ccccc3c(=O)n2C(C)c2ccccc2)no1 (stereo unspecified)	-2.2	-0.8	-0.298	72.3*	-45.7	-4.1	26.2	x
CCOc1ccc(NC2=CC(=O)C(=O)c3ccccc32)cc1	1.7	x	x	x	x	x	x	x
COc1ccc(/C=C2/SC(=S)N(CCCC(=O)Nc3ccc(O)cc3)C2=O)cc1OC	18.7	-2.9	x	89.9*	x	-5.6	47.7*	29.9
COc1ccc(-n2nc(C(=O)Nc3nc4ccc(OC)cc4s3)c3ccccc3c2=O)c(OC)c1	x	-2.1	0.0568	77.4*	-3.5	2.7	20.6	x
C/C(=C\c1ccccc1)C(=O)c1c(C)cc(C)[nH]c1=O	-8.9	-1.9	0.118	57.9*	-2.8	-3.4	-4.2	x
OCC1OC(n2ccc3c(NO)ncnc32)C(O)C1O (stereo unspecified)	4.0	x	x	x	x	x	x	x
CC[C@@]1(c2ccccc2)C(=O)N(C(=O)OC)N1C(=O)OC	1.8	-0.7	x	19.2	x	-1.2	x	x
NS(=O)(=O)c1ccc(N=Nc2c(-c3ccccc3)[nH]n(-c3nc(-c4ccccc4)cs3)c2=O)cc1	1.1	15.1	-0.403	81.4*	-12.8	1.3	28.3	x
CN1C[C@@H]2[C@@H]3C(=O)N(C)C(=O)[C@@H]3[C@](Cc3ccccc3)(C1=O)N2C(=O)c1ccc(F)cc1	-4.3	x	x	x	x	x	x	x
Cc1ccc(-c2nc3ncccc3o2)cc1NC(=O)C(C)C	-13.2	0.9	x	8.6	x	-1.8	x	x
O=C(COC(=O)/C=C/c1ccc(Cl)cc1Cl)NCC1CCCO1 (stereo unspecified)	-7.3	-0.5	x	18.9	x	-0.4	x	x
CCN(C(=O)COC(=O)c1cccnc1SC)c1c(N)n(Cc2ccccc2)c(=O)[nH]c1=O	-0.5	1.2	x	8.8	x	-1.4	x	x
Cc1cc(C)c2nc3nc(C)c(C)cc3c(N)c2c1	-2.0	-1.3	-1.74	46.9	-24.9	-2.4	x	x
CS(=O)(=O)c1ccc2nc(NC(=O)c3ccccc3Cl)sc2c1	2.0	4.3	x	4.5	x	-5.1	x	x
CC(=O)c1ccc(Nc2cc(C)nc3ccc(C)cc23)cc1	6.9	-1.4	0.208	50.8*	-8.6	0.2	36.9	89.8*
CC(C)CCNC(=O)C(c1ccncc1)N(Cc1cccs1)C(=O)Cn1nnc(-c2ccc(F)cc2)n1 (stereo unspecified)	6.5	0.4	-0.216	68.5*	-4.5	-3.6	60.1*	26.3
Cc1cc(C)c(C(=O)/C=C/c2cccc3ccccc23)c(=O)[nH]1	4.8	4.8	-1.52	88.2*	-9.8	1.7	94.3*	58.0*
CCc1ccc(CN2C(=O)c3ccccc3C2C(=O)NC(C)CC)cc1 (stereo unspecified)	-5.6	-1.0	x	-18.5	x	-2.8	x	x
NC(=O)c1ccsc1NC(=O)c1ccc([N+](=O)[O-])o1	15.4	6.3	x	56.6*	x	6.3	24.0	x
SMILES	Beta2AR agonist	UPR CHOP act	Dynein cargo inh	Mdm2 MdmX PPI	MDM2 E3 inh	XBP1 UPR activ	Mdm2-MdmX conf	Full FLuc ctr
Cc1ccc(S(=O)(=O)Nc2ccc(NC(=O)Nc3cccc(C(F)(F)F)c3)cc2)cc1	14.1	4.1	2.54	84.5*	-12.2	-0.6	45.6*	77.5*
Cc1cc(NC(=O)C2CCCC2)n(-c2nc3ccccc3[nH]2)n1	-4.7	0.8	0.642	53.5*	-13.6	6.1	40.9*	62.6*
COc1ccc(S(=O)(=O)Nc2ccc3c(c2)C(=O)N([C@H](C)CO)C[C@H](C)[C@@H](CN(C)S(=O)(=O)c2ccc(OC)cc2)O3)cc1	9.0	x	x	x	x	x	x	x
OCCN1CCN(c2nc(-c3ccccc3)nc3c2oc2ccccc23)CC1	19.1	-0.3	0.262	53.9*	-11.3	-1.1	37.5	53.7*
CCOC(=O)N1CCN(C(=O)Cc2ccccc2OC)CC1	4.8	-0.1	x	11.2	x	-5.4	x	x
COc1cc([N+](=O)[O-])cc(/C=N/NC(=O)C(C)Nc2ccccc2C)c1O (stereo unspecified)	4.8	0.6	-0.234	51.5*	-6.5	-0.6	25.6	67.0*
CCSc1nc(N)c(C#N)c(-c2ccccc2Cl)c1C#N	8.2	-1.0	1.63	50.0*	-5.1	-0.2	37.6	65.9*
O=C1c2c(O)ccc(O)c2C(=O)c2c(NCCNCCO)ccc(NCCNCCO)c21	-9.4	-3.2	x	99.7*	x	-3.9	98.0*	1.6
CCc1c(C)sc(NC(=O)C2CC2c2ccccc2)c1C(N)=O (stereo unspecified)	-8.6	2.3	2.7	56.7*	-9.0	-0.9	72.9*	55.4*
CCOc1ccc(C(=O)Nc2sc3c(c2C(=O)OC)CC(C)(C)NC3(C)C)cc1	1.5	0.6	-0.624	77.8*	-14.4	1.8	47.9*	60.4*
O=c1c2ccccc2nc2c3ccccc3c(NCCN3CCOCC3)nn12	x	1.2	0.369	11.6	-10.8	1.4	x	x
CCN(C(=O)COC(=O)c1ccc(-n2c(C)ccc2C)cc1)c1c(N)n(Cc2ccccc2)c(=O)[nH]c1=O	-0.7	x	x	x	x	x	x	x
CC(=O)Nc1cccc(Oc2ncnc3scc(-c4ccccc4)c23)c1	-6.3	-0.6	-0.748	-26.4	-17.0	5.7	x	x
Cc1[nH]c(=O)c(C(=O)/C=C/c2ccccc2F)c2c1CCCC2	36.1	25.2	-3.32	80.1*	-9.3	-0.3	99.2*	53.3*

Screening results: PubChem BioAssay, several laboratories
